Measured values gathered from unrelated publications.
Protocols differ between the studies behind these lines.
CDK3 with cyclin E: Cyclin-dependent kinase 3, with cyclin E (CDK3, Homo sapiens, UniProt Q00526)
CDK3: Cyclin-dependent kinase 3 (CDK3, Homo sapiens, UniProt Q00526)
CDK3 with cyclin E2: Cyclin-dependent kinase 3, with cyclin E2 (CDK3, Homo sapiens, UniProt Q00526)

Cc1ccc(C(=O)NCc2ccsc2)cc1C#Cc1cn(C(C)C)c2ncnc(N)c12  activity vs control (CDK3 with cyclin E; enzyme activity, inhibitor; 1 µM): 98%
N#CCCc1ccc2c(c1)-c1[nH]c3ccc([N+](=O)[O-])cc3c1CC(=O)N2  remaining signal (CDK3 with cyclin E; cell-free assay; 0.5 µM): 39.7%
CC(C)(C)c1nc2c(s1)c1nc(N)ncc1c1ccc(NS(=O)(=O)c3c(F)cccc3F)c(F)c12  remaining activity (Cyclin-dependent kinase 3, with cyclin C (CDK3, Homo sapiens, UniProt Q00526); enzyme activity, inhibitor, radiometric; 1 µM): 97%
Cc1cc(-n2nc(Cc3cc(F)cc(C(F)(F)F)c3)nc2C)ccc1C(N)=O  remaining binding (CDK3; cell-free assay, competition with immobilised ligand; 1 µM): 100%
CC(C)c1ccc(NC(=O)c2cccs2)c(-c2nc3ccccc3[nH]c2=O)c1  activity vs control (CDK3 with cyclin E; enzyme activity, inhibitor; 1 µM): 109%
O=C(Nc1cnn(-c2csc(C(=O)NC3COC3)c2)c1)Nc1ccccc1Cl  remaining activity (CDK3 with cyclin E2; enzyme activity, inhibitor; 5 µM): 95.8%
Cc1cc(NC(=O)c2cccc3cc(-c4cccc5[nH]nc(N)c45)ccc23)ccc1F  activity vs control (CDK3 with cyclin E; enzyme activity, inhibitor; 0.1 µM): 96%
Cc1cc(NC(=O)c2cccc(S(F)(F)(F)(F)F)c2)cc(-n2ccn3nc(-c4cccnc4)cc23)c1  remaining binding (CDK3; cell-free assay, competition with immobilised ligand; 1 µM): 100%
CCN(CC)CCNC(=O)c1c(C)[nH]c(/C=C2\C(=O)Nc3ccc(F)cc32)c1C  inhibition (CDK3 with cyclin E; enzyme activity, inhibitor; 0.3 µM): 1%
NS(=O)(=O)c1cc(NC(=O)Cc2ccccc2)ccc1Oc1cccc(Cl)c1  remaining binding (CDK3; cell-free assay, competition with immobilised ligand; 1 µM): 92%
Cc1sc(C(=O)NC2COC2)cc1-n1cc(NC(=O)Nc2c(F)cccc2Cl)cn1  remaining activity (CDK3 with cyclin E; enzyme activity, inhibitor; 10 µM): 91.2%
COc1cccc(CNC(=O)c2nc3scc(COCc4ccc(C(=O)O)cc4)c3c(=O)[nH]2)c1  remaining binding (CDK3; cell-free assay, competition with immobilised ligand; 1 µM): 100%
O=C1NC(=O)c2cc(Nc3ccc(F)cc3)c(Nc3ccc(F)cc3)cc21  remaining signal (CDK3 with cyclin E; cell-free assay; 0.5 µM): 98.9%
CN(C)c1ncnc(-c2ccc3nc(Nc4cc(CN5CCN(C(=O)CC(F)(F)F)CC5)ccn4)[nH]c3c2)c1Cl  remaining binding (CDK3; cell-free assay, competition with immobilised ligand; 1 µM): 86%
CN1CC(Oc2cnc(C#N)cc2-c2ccn3nc(NC(=O)C4CC4)cc3c2)C1  inhibition (CDK3 with cyclin E; enzyme activity, inhibitor; 1 µM): 4%
COc1cc(-c2cn(C3CCc4c(F)cccc4N(CC(F)(F)F)C3=O)nn2)ccc1-n1cnc(C)c1 (stereo not drawn)  remaining binding (CDK3; cell-free assay, competition with immobilised ligand; 1 µM): 100%
Cc1ccc(C(=O)Nc2ccc(CN3CCN(C)CC3)c(C(F)(F)F)c2)cc1C#Cc1cnc2cccnn12  remaining activity (CDK3; enzyme activity, inhibitor; 23.5 nM): 95%
CNC(=O)c1cc(Oc2ccc(NC(=O)Nc3ccc(Cl)c(C(F)(F)F)c3)cc2)ccn1  inhibition (CDK3 with cyclin E; enzyme activity, inhibitor; 10 µM): 0%
O=C(Nc1cnn(-c2csc(C(=O)NC3COC3)c2)c1)Nc1c(F)cccc1Cl  remaining activity (CDK3 with cyclin E2; enzyme activity, inhibitor; 5 µM): 109%
CS(=O)(=O)Nc1cccc(-c2csc(NC(=O)CSc3nc4nccnc4c(=O)n3CCc3ccccc3)n2)c1  inhibition (Cyclin-dependent kinase 3, with cyclin E1 (CDK3, Homo sapiens, UniProt Q00526); enzyme activity, inhibitor; 10 µM): 2%
COc1cc(Cl)c(C(=O)N[C@@H](CN[C@H]2CC[C@@H](N)CC2)Cc2ccc(C#N)cc2)cc1-c1ccc(CN[C@H](C)c2ccc(C)cc2)o1  remaining activity (CDK3 with cyclin E; enzyme activity, inhibitor; 1 µM): 99%
NS(=O)(=O)c1cc(NC(=O)C2(c3ccccc3Cl)CC2)ccc1Oc1cccc(Cl)c1  remaining binding (CDK3; cell-free assay, competition with immobilised ligand; 1 µM): 90%
Cc1ccc(Nc2nccc(N(C)c3ccc4c(C)n(C)nc4c3)n2)cc1S(N)(=O)=O  inhibition (CDK3 with cyclin E; enzyme activity, inhibitor; 10 µM): 8%
CCCS(=O)(=O)Nc1ccc(F)c(C(=O)c2c[nH]c3ncc(-c4ccc(Cl)cc4)cc23)c1F  inhibition (CDK3 with cyclin E; enzyme activity, inhibitor; 1 µM): < 10%
